These results are taken from ChEMBL document CHEMBL2202995, “Synthesis and SAR study of 4,5-diaryl-1H-imidazole-2(3H)-thione derivatives, as potent 15-lipoxygenase inhibitors” (Bioorg Med Chem, 2012).

Molecules are shown by their SMILES.

The subject of assay [1] is Radical scavenging activity. In words: Antioxidant activity of compound assessed as DPPH radical scavenging activity by colorimetric method. The format is functional. In outline: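 DPPH colorimetric scavenging assay: DPPH solution mixed with an equal volume of compound dissolved in ethanol, several dilutions tested, ethanol as control. After 30 min at room temperature, absorbance read at 517 nm. IC50 obtained by regression analysis of the mean values.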

The nature of assay [2]: Inhibition of soybean 15-LOX assessed as peroxide level by DMAB-MBTH method. Also on record: species or system Glycine max. An outline of the steps:
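Soybean lipoxygenase (SLO, 40,000 units/mL, 25 µL) and compound in ethanol preincubated 5 min at room temperature in 50 mM phosphate buffer pH 7.0; ethanol-only control. Reaction started with linoleic acid substrate in ethanol/100 mM KOH. After 7 min, 50 mM DMAB in 100 mM phosphate pH 7.0 was added, then MBTH/hemoglobin in phosphate pH 5.0, as colorimetric peroxide read-out.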

As to `CN(C)c1ccc(-c2[nH]c(=S)[nH]c2-c2ccc(Cl)cc2)cc1`, the IC50 is 15.9 µM in assay [1] and 22.3 µM in assay [2].
For `CSc1ccc(-c2[nH]c(=S)[nH]c2-c2ccccc2)cc1`, in that order: 90 µM and 5.7 µM.
On the same counts, the results for `COc1ccc(-c2[nH]c(=S)[nH]c2-c2ccc(N(C)C)cc2)cc1` are 15.2 µM and 9.4 µM.
On the same counts, the results for `Fc1ccc(-c2[nH]c(=S)[nH]c2-c2ccc(F)cc2)cc1` are 143 µM and 23.4 µM.
For `COc1ccc(-c2nc(SC)[nH]c2-c2ccc(Cl)cc2)cc1`, the IC50 in assay [1] and in assay [2] was more than 250 µM in each case.
Regarding `Cc1nc(N2CCN(C)CC2)nc2c1Nc1ccccc1S2`, the IC50 in assay [2] was 34.2 µM.
As to `CSc1ccc(-c2[nH]c(=S)[nH]c2-c2ccc(F)cc2)cc1`, the half-maximal inhibitory concentration (IC50) in assay [1] turned out to be 49 µM; in assay [2], 136 µM.
Take `CC(Cc1ccc(O)c(O)c1)C(C)Cc1ccc(O)c(O)c1` (stereo not given) [NORDIHYDROGUAIARETIC ACID]: the IC50 in assay [1] was determined as 6.2 µM.
As for `S=c1[nH]c(-c2ccc(Cl)cc2)c(-c2ccc(Cl)cc2)[nH]1`, the IC50 came to 107 µM in assay [1] and 62 µM in assay [2].
Turning to `S=c1[nH]c(-c2ccccc2)c(-c2ccccc2)[nH]1`, the concentration for half-maximal inhibition (IC50) is 49.2 µM in assay [1] and 15.2 µM in assay [2].
With `S=c1[nH]c(-c2ccccc2)c(-c2ccc(Cl)cc2)[nH]1`, the IC50 was 30.3 µM in assay [1] and 24.9 µM in assay [2].
Turning to `COc1ccc(-c2[nH]c(=S)[nH]c2-c2ccc(F)cc2)cc1`, the IC50 in assay [1] was found to be 57.2 µM; in assay [2], 11 µM.
As for `COc1ccc(-c2[nH]c(=S)[nH]c2-c2ccc(Cl)cc2)cc1`, the results for the IC50 in assay [1] and in assay [2] were 14 µM and 4.7 µM, respectively.
On the same counts, the results for `CSc1ccc(-c2[nH]c(=S)[nH]c2-c2ccc(Cl)cc2)cc1` are 21.2 µM and 19.7 µM.
Take `COc1ccc(-c2[nH]c(=S)[nH]c2-c2ccccc2)cc1`: the half-maximal inhibitory concentration (IC50) was found to be 87.4 µM in assay [1] and 13.7 µM in assay [2].
For `COc1ccc(-c2nc(S)[nH]c2-c2ccc(OC)cc2)cc1`, in that order: 15.5 µM and 14.7 µM.
